ChEMBL document CHEMBL1138767, “Macrocyclic inhibitors for peptide deformylase: a structure-activity relationship study of the ring size” (J Med Chem, 2004)
Converted amounts (≈) assume the structure as drawn.

Assays:
[1] = molecular target: T1, Interstitial collagenase (Homo sapiens) (UniProt P03956); assay: Inhibition of MMP-1 (matrix metalloprotease) at 1 uM
T1 sequence (whole entry): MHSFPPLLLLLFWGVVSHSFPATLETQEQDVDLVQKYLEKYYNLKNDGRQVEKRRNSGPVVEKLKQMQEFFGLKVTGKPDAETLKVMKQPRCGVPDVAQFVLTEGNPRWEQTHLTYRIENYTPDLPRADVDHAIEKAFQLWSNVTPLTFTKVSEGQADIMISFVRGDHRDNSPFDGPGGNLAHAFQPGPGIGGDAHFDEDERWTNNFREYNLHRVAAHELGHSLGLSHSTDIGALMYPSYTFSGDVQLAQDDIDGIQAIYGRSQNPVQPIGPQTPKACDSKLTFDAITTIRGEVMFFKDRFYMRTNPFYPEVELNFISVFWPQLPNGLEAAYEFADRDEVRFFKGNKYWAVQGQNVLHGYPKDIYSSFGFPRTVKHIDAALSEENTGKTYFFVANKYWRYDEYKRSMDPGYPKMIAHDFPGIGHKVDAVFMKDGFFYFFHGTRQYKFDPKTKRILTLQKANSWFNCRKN
Procedure, shortened: (§1)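 Human MMP-1, -2, -3 or -9 (0.10 µg, added last to start the reaction) in 100 mM Tris, 100 mM NaCl, 10 mM CaCl2, 0.04% Brij-35. Contained 15 µM fluorogenic peptide substrate (Mca-P-K-G-Dpa-A-R-NH2 for MMP-1/-2) and inhibitor at 0, 1 or 10 µM. Remaining activity monitored continuously by fluorescence, excitation 320 nm, emission 405 nm.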

[2] = molecular target: Stromelysin-1 (Homo sapiens) (UniProt P08254); assay: Inhibition of MMP-3 (matrix metalloprotease) at 1 uM; procedure, shortened: as §1
Sequence of Stromelysin-1 (Homo sapiens) (P08254 100-477 limits assumed): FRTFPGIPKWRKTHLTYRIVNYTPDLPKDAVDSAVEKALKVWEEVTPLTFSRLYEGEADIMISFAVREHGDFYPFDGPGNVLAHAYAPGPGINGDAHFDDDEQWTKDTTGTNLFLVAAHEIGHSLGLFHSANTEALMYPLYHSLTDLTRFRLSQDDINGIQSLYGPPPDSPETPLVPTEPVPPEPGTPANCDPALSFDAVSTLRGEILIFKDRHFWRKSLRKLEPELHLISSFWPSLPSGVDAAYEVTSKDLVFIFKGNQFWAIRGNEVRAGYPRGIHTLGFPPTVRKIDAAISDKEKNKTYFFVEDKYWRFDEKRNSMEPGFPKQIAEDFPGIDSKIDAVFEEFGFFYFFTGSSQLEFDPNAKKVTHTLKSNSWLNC

[3] = molecular target: 72 kDa type IV collagenase (Homo sapiens) (UniProt P08253); assay: Inhibition of MMP-2 (matrix metalloprotease) at 1 uM; procedure, shortened: as §1
Sequence of 72 kDa type IV collagenase (Homo sapiens) (P08253 110-660 limits assumed): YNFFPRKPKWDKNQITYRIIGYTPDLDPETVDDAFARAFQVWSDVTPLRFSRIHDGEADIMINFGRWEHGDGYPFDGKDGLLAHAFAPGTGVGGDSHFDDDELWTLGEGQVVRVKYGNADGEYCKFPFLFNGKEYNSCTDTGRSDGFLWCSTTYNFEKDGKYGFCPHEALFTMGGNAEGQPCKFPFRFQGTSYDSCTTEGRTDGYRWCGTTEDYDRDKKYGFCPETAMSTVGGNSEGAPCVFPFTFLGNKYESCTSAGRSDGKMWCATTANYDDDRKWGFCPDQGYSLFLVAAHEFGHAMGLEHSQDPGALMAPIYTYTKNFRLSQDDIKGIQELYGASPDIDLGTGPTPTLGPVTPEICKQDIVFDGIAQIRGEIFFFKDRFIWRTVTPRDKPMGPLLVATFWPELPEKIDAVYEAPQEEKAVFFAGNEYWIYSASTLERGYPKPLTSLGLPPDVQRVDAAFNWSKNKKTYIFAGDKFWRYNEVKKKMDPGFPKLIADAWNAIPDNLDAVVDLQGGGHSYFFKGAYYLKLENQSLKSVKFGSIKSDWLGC

[4] = molecular target: T2, Peptide deformylase (Escherichia coli) (UniProt Q9JN24); assay: The inhibition constant was measured against Escherichia coli PDF (Peptide deformylase) by diluting a preformed EI* complex into a assay buffer containing f-Met-Lys-AMC and DPPI
T2 sequence (whole entry): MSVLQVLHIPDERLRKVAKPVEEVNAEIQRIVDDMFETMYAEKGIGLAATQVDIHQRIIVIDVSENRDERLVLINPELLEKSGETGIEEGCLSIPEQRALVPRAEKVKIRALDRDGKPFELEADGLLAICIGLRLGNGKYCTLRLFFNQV
Procedure, shortened: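 E. coli PDF (Co(II) form) at 40–160 nM and inhibitor at 80–200 nM, preincubated 2 h on ice in 50 mM Hepes pH 7.0, 10 mM NaCl, 5 mM DTT with 100 µM BSA. Then diluted 10-fold into the same buffer with 270 µM f-Met-Lys-AMC and 0.1 U DPPI. Recovery of activity followed continuously at 360 nm; k6 taken from progress curves.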

Peptide deformylase [5] = molecular target: T3, Peptide deformylase (Escherichia coli, UniProt Q9JN24); assay: Inhibitory effect against Escherichia coli peptide deformylase (PDF) by AAP assay
T3 sequence (Q9JN24 whole entry): T2 sequence (whole entry)
Procedure, shortened: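 E. coli PDF (Co(II) cofactor) 8 nM preincubated with 0–300 nM inhibitor 2 h on ice in 50 mM Hepes pH 7.0, 150 mM NaCl, 100 μM BSA. Reaction started at room temperature with 80 μM f-ML-pNA for 10 min, heat-quenched at 95 °C, then coupled with AAP. A405 measured, no-PDF background subtracted, conversion <20%. K_I* from Michaelis–Menten fit.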

[6] = molecular target: Stromelysin-1 (Homo sapiens) (UniProt P08254); assay: Inhibition of MMP-3 (matrix metalloprotease) at 10 uM; procedure, shortened: as §1
[7] = molecular target: Matrix metalloproteinase-9 (Homo sapiens) (UniProt P14780); assay: Inhibition of MMP-9 (matrix metalloprotease) at 10 uM; procedure, shortened: as §1
Sequence of Matrix metalloproteinase-9 (Homo sapiens) (P14780 whole entry): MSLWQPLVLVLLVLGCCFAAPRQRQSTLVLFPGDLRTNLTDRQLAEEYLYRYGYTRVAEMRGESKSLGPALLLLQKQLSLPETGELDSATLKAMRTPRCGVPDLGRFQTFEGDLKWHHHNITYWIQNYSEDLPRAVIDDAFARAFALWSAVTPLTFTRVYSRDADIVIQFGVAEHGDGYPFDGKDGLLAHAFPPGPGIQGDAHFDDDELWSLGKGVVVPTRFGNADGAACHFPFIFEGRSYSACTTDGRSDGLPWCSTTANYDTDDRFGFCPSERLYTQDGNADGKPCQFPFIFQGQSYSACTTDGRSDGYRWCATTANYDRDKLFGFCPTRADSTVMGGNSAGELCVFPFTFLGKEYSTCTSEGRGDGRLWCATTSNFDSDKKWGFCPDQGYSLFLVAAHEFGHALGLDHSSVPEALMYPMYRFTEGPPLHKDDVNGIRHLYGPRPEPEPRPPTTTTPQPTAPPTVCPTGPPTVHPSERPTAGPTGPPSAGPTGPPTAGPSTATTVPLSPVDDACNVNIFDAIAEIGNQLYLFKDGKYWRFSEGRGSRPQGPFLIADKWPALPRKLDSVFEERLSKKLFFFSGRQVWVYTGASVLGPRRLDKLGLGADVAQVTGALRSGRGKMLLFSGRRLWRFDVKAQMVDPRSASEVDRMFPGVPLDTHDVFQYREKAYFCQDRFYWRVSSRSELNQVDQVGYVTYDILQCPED

[8] = molecular target: T2, Peptide deformylase (Escherichia coli); assay: Inhibition constant against Escherichia coli Peptide deformylase (PDF)
[9] = molecular target: 72 kDa type IV collagenase (Homo sapiens) (UniProt P08253); assay: Inhibition of MMP-2 (matrix metalloprotease) at 10 uM; procedure, shortened: as §1
[10] = molecular target: T1, Interstitial collagenase (Homo sapiens); assay: Inhibition of MMP-1 (matrix metalloprotease) at 10 uM; procedure, shortened: as §1
[11] = molecular target: Matrix metalloproteinase-9 (Homo sapiens) (UniProt P14780); assay: Inhibition of MMP-9 (matrix metalloprotease) at 1 uM; procedure, shortened: as §1
Escherichia coli = assay: The compound was tested in vitro for antibacterial activity against Escherichia coli; type: functional
Procedure, shortened: (§2)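 Broth microdilution per NCCLS M7-A5 in cation-adjusted Mueller–Hinton broth; 5% lysed horse blood added for streptococci, Haemophilus Test Medium for Haemophilus. Inoculum ~5 × 10^5 CFU/mL from 16–20 h plate cultures. Twofold dilutions, final 0.03–32 µg/mL. Incubated 16–20 h at 35–37 °C (Haemophilus and Streptococcus: 24 h, 5% CO2). MIC is the lowest concentration with no visible growth, read visually.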

Bacillus subtilis = assay: The compound was tested in vitro for antibacterial activity against Bacillus subtilis
Peptide deformylase [12] = molecular target: T3, Peptide deformylase; assay: Inhibitory effect against Escherichia coli peptide deformylase (PDF) by DPPI assay
Procedure, shortened: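 E. coli PDF (Co(II) cofactor) assayed continuously at room temperature in 50 mM Hepes, 10 mM NaCl, 5 mM DTT, pH 7.0. Read at 360 nm, initial rates from <30 s, no-PDF background subtracted. K_I from Michaelis–Menten fit.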

Haemophilus influenzae = assay: The compound was tested in vitro for antibacterial activity against Haemophilus influenzae (ATCC 31517); type: functional; procedure, shortened: as §2
Streptococcus pneumoniae [13] = assay: The compound was tested in vitro for antibacterial activity against Streptococcus pneumoniae (ATCC 6303); type: functional; procedure, shortened: as §2
Staphylococcus aureus = assay: The compound was tested in vitro for antibacterial activity against Staphylococcus aureus (ATCC 29213); type: functional; procedure, shortened: as §2
Moraxella catarrhalis = assay: The compound was tested in vitro for antibacterial activity against Moraxella catarrhalis (ATCC 37054); type: functional; procedure, shortened: as §2
Streptococcus pneumoniae [14] = assay: The compound was tested in vitro for antibacterial activity against Streptococcus pneumoniae (ATCC 49619); type: functional; procedure, shortened: as §2
Streptococcus pneumoniae [15] = assay: The compound was tested in vitro for antibacterial activity against Streptococcus pneumoniae (ATCC 6301); type: functional; procedure, shortened: as §2
Enterococcus faecalis = assay: The compound was tested in vitro for antibacterial activity against Enterococcus faecalis(ATCC 29212); type: functional; procedure, shortened: as §2

Compound	inhibition [1] [%]	inhibition [2] [%]	inhibition [3] [%]	K6 [4]	inhibition [6] [%]	inhibition [7] [%]	K5 [8]	inhibition [9] [%]	inhibition [10] [%]	inhibition [11] [%]	MIC90 (Escherichia coli) [µg/mL]	Ki (Peptide deformylase [5]; read-out: Ki) [nM]	MIC90 (Bacillus subtilis) [µg/mL]	Ki (Peptide deformylase [12]) [nM]	further results
CCCCCCNC(=O)[C@H](CCCCN)NC(=O)[C@H](CCCCC)CN(O)C=O	50	81	73	No Slow-Binding Behaviour	99	94	No Slow-Binding Behaviour	98	100	61					Ki (Peptide deformylase [5]): No Slow-Binding Behaviour
CC(C)(C)[C@@H]1NC(=O)[C@@H](CN(O)C=O)CCCCCCCCCCCNC1=O				0.0015 min⁻¹			0.5 min⁻¹				> 24	0.22	0.08 (≈ 0.201 µM)	77	
NCCCC[C@@H]1NC(=O)[C@@H](CN(O)C=O)CCCCCCCCCCCCCCNC1=O	1	0	6	0.018 min⁻¹	6	5	0.11 min⁻¹	15	7	4	> 32	36	> 32		MIC90 (Haemophilus influenzae): 32 µg/mL (≈ 70.4 µM); MIC90 (Streptococcus pneumoniae [13]): > 32 µg/mL; MIC90 (Staphylococcus aureus): 32 µg/mL (≈ 70.4 µM); MIC90 (Moraxella catarrhalis): 1 µg/mL (≈ 2.2 µM); MIC90 (Streptococcus pneumoniae [14]): > 32 µg/mL; MIC90 (Streptococcus pneumoniae [15]): > 32 µg/mL; MIC90 (Enterococcus faecalis): 32 µg/mL (≈ 70.4 µM)
CC(C)(C)[C@@H]1NC(=O)[C@@H](CN(O)C=O)CCCCCCCCCCCCCCNC1=O	7	3	0	0.01 min⁻¹	4	6	1 min⁻¹	0	8	4	> 24	25	~16 (≈ 36.4 µM)		MIC90 (Haemophilus influenzae): > 32 µg/mL; MIC90 (Streptococcus pneumoniae [13]): 4 µg/mL (≈ 9.1 µM); MIC90 (Staphylococcus aureus): > 32 µg/mL; MIC90 (Moraxella catarrhalis): < 0.03 µg/mL; MIC90 (Streptococcus pneumoniae [14]): 8 µg/mL (≈ 18.2 µM); MIC90 (Streptococcus pneumoniae [15]): 8 µg/mL (≈ 18.2 µM); MIC90 (Enterococcus faecalis): > 32 µg/mL
CC(C)(C)[C@@H]1NC(=O)[C@@H](CN(O)C=O)CCCCCCCCCNC1=O	7	3	4	0.0038 min⁻¹	9	9	1.2 min⁻¹	8	14	5		0.33	0.7 (≈ 1.89 µM)	109	MIC90 (Haemophilus influenzae): 0.5 µg/mL (≈ 1.35 µM); MIC90 (Streptococcus pneumoniae [13]): 2 µg/mL (≈ 5.41 µM); MIC90 (Staphylococcus aureus): 16 µg/mL (≈ 43.3 µM); MIC90 (Moraxella catarrhalis): 0.62 µg/mL (≈ 1.68 µM); MIC90 (Streptococcus pneumoniae [14]): 4 µg/mL (≈ 10.8 µM); MIC90 (Streptococcus pneumoniae [15]): 4 µg/mL (≈ 10.8 µM); MIC90 (Enterococcus faecalis): > 32 µg/mL
NCCCC[C@@H]1NC(=O)[C@@H](CN(O)C=O)CCCCCCCCCNC1=O				0.0042 min⁻¹			0.12 min⁻¹				4 (≈ 10.4 µM)	3	~8 (≈ 20.8 µM)	92	
CC(C)(C)[C@@H]1NC(=O)[C@@H](CN(O)C=O)CCCCCCCCCCNC1=O				0.0037 min⁻¹			1.6 min⁻¹				> 12	0.23	0.2 (≈ 0.521 µM)	96	
CC(=O)NCCCC[C@@H]1NC(=O)[C@@H](CN(O)C=O)CCCCCCCCCNC1=O	3	0	17	0.0048 min⁻¹	8	8	0.28 min⁻¹	20	13	8		12		710	
CCCC[C@H](CN(O)C=O)C(=O)N[C@H](C(=O)N(C)C)C(C)(C)C				No Slow-Binding Behaviour			No Slow-Binding Behaviour							11	Ki (Peptide deformylase [5]): No Slow-Binding Behaviour
CC(C)(C)[C@@H]1NC(=O)[C@@H](CN(O)C=O)CCCCCCCCNC1=O	0	3	10	0.0061 min⁻¹	20	11	0.02 min⁻¹	15	1	8	> 24	13.7	1.4 (≈ 3.94 µM)	63	
CCCC[C@H](CN(O)C=O)C(=O)N[C@@H](CCCCN)C(=O)Nc1ccccc1	50	68	34	No Slow-Binding Behaviour	73	89	No Slow-Binding Behaviour	55	97	54				23	Ki (Peptide deformylase [5]): No Slow-Binding Behaviour
